Published values pooled from the literature.
Protocols differ between the studies behind these lines.
Target: 5-hydroxytryptamine receptor 7 (HTR7, Homo sapiens, UniProt P34969)
Method: radioligand

Structure (SMILES) | observed | setting | Ki [nM]
O=C(CCCN1CCCN(c2ccc(Cl)cc2)CC1)c1ccc(F)cc1 | ligand displacement | – | 78
Cc1nc2sccn2c(=O)c1CCN1CCC(=C(c2ccc(F)cc2)c2ccc(F)cc2)CC1 | ligand displacement | cell membranes | 468
O=C1c2ccccc2CCN1CCCCN1CCN(c2cccc(Cl)c2Cl)CC1 | ligand displacement | – | 21
CCCCN1CCC(COC(=O)c2ccc(N)c(OCF)c2)CC1 | cell-free assay | – | > 10000
CCc1nc2cc(OCCCCN3CCC(c4cccc(Cl)c4Cl)CC3)ccc2s1 | cell-free assay | – | 160
CC1(CCN2CCc3ccccc3C2)Cc2cc(Cl)ccc2C1=O (racemic) | ligand displacement | – | 2.1
CN1CCN(CCCN2c3ccccc3Sc3ccc(C(F)(F)F)cc32)CC1 | ligand displacement | cell membranes | 497
CNc1nc2cc(OCCCCN3CCC(c4cccc(Cl)c4Cl)CC3)ccc2s1 | cell-free assay | – | 95
